# Assays:
# [1] = tested on: Cricetinae gen. sp.; assay: Reversal of keratinization in vitamin A deficient hamster trachea culture; assay type: functional, Cricetulus griseus; conditions: read-out: ED50 (the source's name)
# In short: (§1)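 Tracheas from 29-31-day-old hamsters kept on a vitamin A free diet, cultured in serum-free CMRL 1066 (insulin 1.0 μg/mL, hydrocortisone hemisuccinate 0.1 μg/mL, glutamine 2 mM, Garamycin 50 μg/mL), 50% O2/45% N2/5% CO2, rocked at 36 °C. Retinoid-free for 3 days, then retinoid in DMSO (0.1% final) for 7 days. Fixed in formalin; squamous metaplasia graded mild 2-10%, marked 10-40%, severe >40%.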
# [2] = tested on: Cricetinae gen. sp.; assay: Cultures with no evidence of squamous metaplasia at a concentration of 10e-9; assay type: functional, Cricetulus griseus
# In short: (§2)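 Tracheas from 29-31-day-old hamsters fed a vitamin A free diet; cultured in serum-free CMRL 1066 (insulin 1.0 μg/mL, hydrocortisone hemisuccinate 0.1 μg/mL, glutamine 2 mM, Garamycin 50 μg/mL), 50% O2/45% N2/5% CO2, rocked, 36 °C. Retinoid-free 3 days, then retinoid in DMSO (final 0.1%) for 7 days; medium and gas changed three times. Formalin-fixed day 10; squamous metaplasia graded: mild 2-10%, marked 10-40%, severe >40%.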
# [3] = tested on: Cricetinae gen. sp.; assay: Cultures with no evidence of squamous metaplasia at a concentration of 10e-10; assay type: functional, Cricetulus griseus; in short: as §2
# [4] = tested on: Cricetinae gen. sp.; assay: Cultures with minimal degree of squamous metaplasia at a concentration of 10e-9; assay type: functional, Cricetulus griseus; in short: as §2
# [5] = tested on: Cricetinae gen. sp.; assay: Cultures with no evidence of squamous metaplasia at a concentration of 10e-8 M; assay type: functional, Cricetulus griseus; in short: as §2
# [6] = tested on: Cricetinae gen. sp.; assay: Reversal of keratinization in vitamin A deficient hamster trachea culture at a concentration of 10e-8 M; assay type: functional, Cricetulus griseus; conditions: read-out: ED50 (the source's name); in short: as §1
# [7] = tested on: L1210; assay: Inhibition of proliferation of L1210 cells in culture at a concentration 20 ug/mL; assay type: functional, Mus musculus; parameters: scale not given: the % may be the effect or the level left
# In short: (§3)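 L1210 suspension of about 10⁵ cells treated with retinoid at 1-40 μg/mL, 37 °C for 48 h; cells counted at 0 and 48 h, three cultures averaged per concentration. % of control = 100 × (treated 48 h − 0 h count)/(control 48 h − 0 h count).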
# [8] = tested on: Cricetinae gen. sp.; assay: Cultures with marked degree of squamous metaplasia at a concentration of 10e-8 M; assay type: functional, Cricetulus griseus; in short: as §2
# [9] = tested on: Cricetinae gen. sp.; assay: Cultures with minimal degree of squamous metaplasia at a concentration of 10e-11; assay type: functional, Cricetulus griseus; in short: as §2
# [10] = tested on: Cricetinae gen. sp.; assay: Cultures with marked degree of squamous metaplasia at a concentration of 10e-11; assay type: functional, Cricetulus griseus; in short: as §2
# [11] = tested on: HEp-2; assay: Viability of human epidermoid carcinoma cells (H.Ep-2) at a concentration 40 ug/mL; assay type: functional
# In short: (§4)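 Human epidermoid carcinoma H.Ep.-2 cells, clone-colony viability assay with retinoid at 1-40 μg/mL; incubated 37 °C for 12 days, stained, colonies counted. % of control = 100 × treated colonies/control colonies.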
# [12] = tested on: Cricetinae gen. sp.; assay: Cultures with minimal degree of squamous metaplasia at a concentration of 10e-10; assay type: functional, Cricetulus griseus; in short: as §2
# [13] = tested on: Cricetinae gen. sp.; assay: Cultures with minimal degree of squamous metaplasia at a concentration of 10e-8 M; assay type: functional, Cricetulus griseus; in short: as §2
# [14] = tested on: HEp-2; assay: Viability of human epidermoid carcinoma cells (H.Ep-2) at a concentration 10 ug/mL; assay type: functional; in short: as §4
# [15] = tested on: Cricetinae gen. sp.; assay: Cultures with mild degree of squamous metaplasia at a concentration of 10e-8 M; assay type: functional, Cricetulus griseus; in short: as §2
# [16] = tested on: Cricetinae gen. sp.; assay: Cultures with severe degree of squamous metaplasia at a concentration of 10e-10; assay type: functional, Cricetulus griseus; in short: as §2
# [17] = tested on: Cricetinae gen. sp.; assay: Cultures with mild degree of squamous metaplasia at a concentration of 10e-10; assay type: functional, Cricetulus griseus; in short: as §2
# [18] = tested on: HEp-2; assay: Viability of human epidermoid carcinoma cells (H.Ep-2) at a concentration 1 ug/mL; assay type: functional; in short: as §4
# [19] = tested on: Cricetinae gen. sp.; assay: Cultures with severe degree of squamous metaplasia at a concentration of 10e-9; assay type: functional, Cricetulus griseus; in short: as §1
# [20] = tested on: L1210; assay: Inhibition of proliferation of L1210 cells in culture at a concentration 1 ug/mL; assay type: functional, Mus musculus; parameters: scale not given: the % may be the effect or the level left; in short: as §3
# [21] = tested on: Cricetinae gen. sp.; assay: Cultures with severe degree of squamous metaplasia at a concentration of 10e-8 M; assay type: functional, Cricetulus griseus; in short: as §1
# [22] = tested on: Cricetinae gen. sp.; assay: Cultures with mild degree of squamous metaplasia at a concentration of 10e-11; assay type: functional, Cricetulus griseus; in short: as §2
# [23] = tested on: Cricetinae gen. sp.; assay: Cultures with marked degree of squamous metaplasia at a concentration of 10e-9; assay type: functional, Cricetulus griseus; in short: as §2
# [24] = tested on: L1210; assay: Inhibition of proliferation of L1210 cells in culture at a concentration 10 ug/mL; assay type: functional, Mus musculus; parameters: scale not given: the % may be the effect or the level left; in short: as §3
# [25] = tested on: Cricetinae gen. sp.; assay: Cultures with mild degree of squamous metaplasia at a concentration of 10e-9; assay type: functional, Cricetulus griseus; in short: as §2
# [26] = tested on: Cricetinae gen. sp.; assay: Cultures with severe degree of squamous metaplasia at a concentration of 10e-11; assay type: functional, Cricetulus griseus; in short: as §1
# [27] = tested on: HEp-2; assay: Viability of human epidermoid carcinoma cells (H.Ep-2) at a concentration 20 ug/mL; assay type: functional; in short: as §4
# [28] = tested on: Cricetinae gen. sp.; assay: Cultures with marked degree of squamous metaplasia at a concentration of 10e-10; assay type: functional, Cricetulus griseus; in short: as §2
# [29] = tested on: Cricetinae gen. sp.; assay: Cultures with no evidence of squamous metaplasia at a concentration of 10e-11; assay type: functional, Cricetulus griseus; in short: as §2
# [30] = tested on: L1210; assay: Inhibition of proliferation of L1210 cells in culture at a conc 1 ug/mL; assay type: functional, Mus musculus; parameters: scale not given: the % may be the effect or the level left; in short: as §3
# [31] = tested on: HEp-2; assay: Viability of human epidermoid carcinoma cells (H.Ep-2) at a conc 20 ug/mL; assay type: functional; in short: as §4
# [32] = tested on: HEp-2; assay: Viability of human epidermoid carcinoma cells (H.Ep-2) at a conc 10 ug/mL; assay type: functional; in short: as §4
# [33] = tested on: HEp-2; assay: Viability of human epidermoid carcinoma cells (H.Ep-2) at a conc 40 ug/mL; assay type: functional; in short: as §4
# [34] = tested on: HEp-2; assay: Viability of human epidermoid carcinoma cells (H.Ep-2) at a conc 1 ug/mL; assay type: functional; in short: as §4
# [35] = tested on: L1210; assay: Inhibition of proliferation of L1210 cells in culture at a conc 10 ug/mL; assay type: functional, Mus musculus; parameters: scale not given: the % may be the effect or the level left; in short: as §3
# [36] = tested on: L1210; assay: Inhibition of proliferation of L1210 cells in culture at a conc 20 ug/mL; assay type: functional, Mus musculus; parameters: scale not given: the % may be the effect or the level left; in short: as §3
# [37] = tested on: L1210; assay: Inhibition of proliferation of L1210 cells in culture at a conc 40 ug/mL; assay type: functional, Mus musculus; parameters: scale not given: the % may be the effect or the level left; in short: as §3
structure (smiles),measurement,setting,value
CCNC(=O)/C=C(C)/C=C/C=C(C)/C=C/C1=C(C)CCCC1(C)C,EC50,[1],1000 pM
CC1=C(/C=C/C(C)=C/C=C/C(C)=C\C(=O)Nc2ccc(O)cc2)C(C)(C)CCC1,EC50,[1],> 1000 pM
CC1=C(/C=C/C(C)=C/C=C/C(C)=C/C(=O)NC(CC(C)C)C(=O)O)C(C)(C)CCC1 (centres undefined),Culture,[2],87%
same,Culture,[3],48%
same,Culture,[4],0%
same,Culture,[5],96%
same,EC50,[6],100 pM
same,Control,[7],20%
same,Culture,[8],0%
same,Culture,[9],0%
same,Culture,[10],58%
same,Control,[11],25%
same,Culture,[12],0%
same,Culture,[13],0%
same,Control,[14],29%
same,Culture,[15],4%
same,Culture,[16],4%
same,Culture,[17],16%
same,Control,[18],73%
same,Culture,[19],0%
same,Control,[20],95%
same,Culture,[21],0%
same,Culture,[22],14%
same,Culture,[23],9%
same,Control,[24],62%
same,Culture,[25],4%
same,Culture,[26],14%
same,Control,[27],14%
same,Culture,[28],32%
same,Culture,[29],14%
CC1=C(/C=C/C(C)=C/C=C/C(C)=C\C(=O)NCCO)C(C)(C)CCC1,Control,[30],76%
same,Control,[31],21%
same,Control,[32],38%
same,Control,[33],27%
same,Control,[34],61%
same,Control,[35],57%
same,EC50,[1],300 pM
same,Control,[36],56%
same,Control,[37],0.5%
